Source: PubChem BioAssay
In the library only some 1.9% were active in any assay of this set; here they are far more common.
CHRM5 PAM: human M5 muscarinic receptor positive allosteric modulators, primary screen, CHO-K1 cells, Fluo-8 calcium fluorescence; Muscarinic acetylcholine receptor M5 (Homo sapiens), P08912; CHO-K1 hM5, ACh EC20 PAM; 0% = ACh EC20, 100% = ACh EC100; activation, % at 3 µM; 360,000 tested, 0.3% active;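 active means activation above the run cutoff, the mean activation of all test compounds plus 3 SD, cut at about 18% in these data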
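System – CHO-K1 hM5 cells · Compound – 3 µM, single dose · Incubation – compound preincubation 140 s before EC20 acetylcholine addition · Technique – Fluo-8 calcium fluorescence · Measure – Max/basal fluorescence ratio as % of EC20–EC100 ACh window · Benchmarks – low control EC20 acetylcholine (0%), high control EC100 acetylcholine (100%) · Replication – singlicate, one well per test compound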
CHRM4 antagonist: human M4 muscarinic receptor antagonists, primary screen, CHO cells, Fluo-8 calcium fluorescence. Muscarinic acetylcholine receptor M4 (Homo sapiens), P08173. CHO-hM4 cells, ACh EC80. inhibition, % at 3 µM. 360,000 tested, 0.73% active. AID 624125, 2012;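 active means inhibition above its plate's cutoff, the mean inhibition of sample wells plus 3 SD, cut at about 27% in these data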;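 further: 0% = acetylcholine EC80 with DMSO and 100% = DMSO without agonist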
Target sequence (P08173 whole entry, looked up): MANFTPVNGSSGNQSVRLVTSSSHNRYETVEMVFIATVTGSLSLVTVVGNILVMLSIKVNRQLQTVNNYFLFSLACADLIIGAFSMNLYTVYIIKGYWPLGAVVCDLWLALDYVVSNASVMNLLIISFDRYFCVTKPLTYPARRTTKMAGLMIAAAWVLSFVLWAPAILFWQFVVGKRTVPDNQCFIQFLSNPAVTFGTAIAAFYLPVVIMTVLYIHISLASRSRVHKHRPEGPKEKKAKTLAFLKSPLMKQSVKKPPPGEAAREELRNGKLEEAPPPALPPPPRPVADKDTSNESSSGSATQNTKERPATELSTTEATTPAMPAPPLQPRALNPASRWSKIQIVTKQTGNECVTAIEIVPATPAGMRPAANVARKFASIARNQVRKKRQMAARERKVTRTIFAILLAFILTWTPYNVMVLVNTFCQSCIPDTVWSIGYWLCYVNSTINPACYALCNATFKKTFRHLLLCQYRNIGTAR
M5 ag: human M5 muscarinic receptor agonists, primary screen, CHO-K1 cells, Fluo-8 calcium fluorescence; CHO-K1 hM5 cells; 0% DMSO wells, 100% maximal acetylcholine response; 360,000 tested, 0.19% active; AID 624037, 2012; activation, % at 3 µM; Muscarinic acetylcholine receptor M5 (Homo sapiens), P08912;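 active means activation above the run's mean over test compounds plus 3 SD, cut at about 23% in these data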;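 further: signal is peak over basal fluorescence ratio across the kinetic read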
M4 ag: human M4 muscarinic receptor agonists, primary screen, CHO-K1 cells, Fluo-8 calcium fluorescence; CHO-K1 hM4/Gqi5; vehicle 0%, full acetylcholine response 100%; activation, % at 3 µM; 360,000 tested, 0.14% active; AID 624127, 2012;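 active means activation above the run mean over all test wells plus 3 SD, cut at about 32% in these data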;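 further: peak over basal fluorescence ratio per well then scaled between controls; 0% = DMSO wells and 100% = acetylcholine at EC100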
M4 PAM: human M4 muscarinic receptor positive allosteric modulators, primary screen, CHO-K1 cells, Fluo-8 calcium fluorescence | Muscarinic acetylcholine receptor M4 (Homo sapiens), P08173 | CHO-K1 hM4/Gqi5, ACh EC20; 0% = ACh EC20, 100% = maximal ACh | activation, % at 3 µM | 360,000 tested, 0.4% active | AID 624126, 2012;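 active means activation above its plate's cutoff, the mean activation of sample wells plus 3 SD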
CHRM5 antagonist: human M5 muscarinic receptor antagonists, primary screen, CHO cells, Fluo-8 calcium fluorescence; AID 624040, 2012; CHO-hM5 cells, ACh EC80; inhibition, % at 3 µM; Muscarinic acetylcholine receptor M5 (Homo sapiens), P08912; 360,000 tested, 0.59% active;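 active means inhibition above a per-plate cutoff, the mean of that plate's test compounds plus 3 SD, cut at about 27% in these data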;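 further: 0% = acetylcholine EC80 with DMSO and 100% = DMSO without agonist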
* marks the source's active call; other numbers are inactive results.

SMILES	CHRM5 PAM	CHRM4 antagonist	M5 ag	M4 ag	M4 PAM	CHRM5 antagonist
CCN(CC)S(=O)(=O)c1cc(NC(=O)COC(=O)c2c(C)noc2C)ccc1C	-1.2	-8.5	4.1	6.0	16.7	0.9
CCCN(C(=O)c1ccc2c(SCC(=O)O)c3c(nc2c1)CCC3)c1cccc(C)c1	4.5	-2.6	-2.4	1.1	9.4	2.0
Cc1ccc(S(=O)(=O)N2CCCC2c2nc3ccccc3s2)cc1 (stereo unspecified)	18.2*	4.6	-8.2	0.3	8.3	-4.3
COc1ccc(-c2csc(N(CCCN(C)C)C(=O)c3ccc(F)cc3)n2)cc1	-10.9	35.3*	-16.2	16.2	49.8*	-0.7
COc1cc(NC(=S)NCCN2CCOCC2)cc(OC)c1	6.5	-8.5	-0.7	0.5	22.8*	-2.2
Cc1c(NS(=O)(=O)c2cccc(C(=O)N3CCC(C(N)=O)CC3)c2)c(=O)n(-c2ccccc2)n1C	8.1	-12.4	-0.3	0.3	32.2*	-2.8
Clc1ccc2c(c1)-c1[nH]ncc1CS2	-0.6	-3.0	-0.7	0.0	3.2	1.3
COc1ccccc1N1CC(C(=O)OCC(=O)Nc2c(C)cccc2C)CC1=O (stereo unspecified)	4.0	-10.9	0.3	0.0	1.6	-8.5
CCCN(C#N)c1nc(NCC)nc(NC(C)C)n1	-0.6	-1.6	8.9	-0.5	10.2	53.2*
O=C(NCCCN1CCCC1)c1ccc2c(c1)N(Cc1ccc(F)cc1)C(=O)c1ccccc1S2=O (stereo unspecified)	-1.9	-0.8	-9.1	1.1	-7.6	7.7
O=C(CN1C(=O)c2ccccc2S1(=O)=O)c1ccc2c(c1)OCCO2	21.5*	-6.7	1.9	1.9	-2.4	-15.6
CC1(C)C(=O)OC(c2ccccc2)C(C)(C)C1=O (stereo unspecified)	-15.6	4.9	-1.1	13.3	-20.1	31.5*
Cc1ccc(OCCCCn2ccnc2C)c(C)c1	-17.0	-6.5	-11.7	13.2	-8.3	7.0
COc1cccc(-c2sc3ccccc3c2-c2ccc(OCCN3CCCCC3)cc2)c1	-1.2	33.6*	-5.1	5.1	8.7	15.0
S=C(Nc1ccc(Cl)c(Cl)c1)NC1CCCCC1	-22.7	14.8	2.7	17.7	-10.1	28.8*
Cc1cccc(/C=C(\C(=O)O)c2ccc(S(=O)(=O)N3CCCC3)s2)c1	-1.4	-0.3	0.8	-0.6	3.8	14.9
CNCCCC1Sc2ccccc2Oc2ccccc21 (stereo unspecified)	-35.6	8.2	-14.1	4.2	-11.1	13.3
Cc1ccc(NS(=O)(=O)c2ccc3c(c2)OCCCO3)cc1S(=O)(=O)N1CCOCC1	-8.3	-7.6	6.5	8.9	1.2	3.3
CC(=O)c1ccc(NC(=O)CSc2ccc(-c3sc(C)nc3C)nn2)cc1	-16.6	2.9	2.7	23.7	-8.3	31.9*
CCn1c(CN2CCOCC2)nnc1SCC(=O)Nc1ccc(C(C)=O)cc1	-0.5	6.7	-3.4	0.1	-6.7	0.8
NCCC(=O)N1c2ccccc2Sc2ccc(Cl)cc21	-33.3	38.4*	-19.9	13.8	-13.6	60.5*
CCOc1ccc(-c2c(C(=O)N/N=C(\C)c3cccnc3)nnn2-c2nonc2N)cc1	19.5*	7.7	7.0	2.9	11.0	-4.3
